This is an account of results in ChEMBL document CHEMBL2177067 (J Med Chem, 2012).

pIC50: −log10 of the molar value. Converted amounts (≈) assume the structure as drawn.

As usually defined, the pIC50 is the negative decadic logarithm of the IC50, by convention in mol/L. The low end stands for a large IC50, the high end for a small IC50. For orientation: MIC means the lowest concentration that inhibits growth of the organism. Low readings indicate a more susceptible organism, high ones a less susceptible organism. For orientation: CC50 means the concentration at which the toxic effect on the cells reaches its halfway point. Read a low CC50 as harm at low concentration.

Tested on in one series: not listed separately
Briefly: Selectivity index, ratio of CC50 for human HeLa cells to MIC for Bacillus anthracis. The class given is functional. In outline:
(§1)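 Selectivity index is HeLa CC50 (MTS assay) divided by the bacterial MIC.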
Regarding `Cc1c(CCC(=O)O)c(=O)oc2c(C)c(OCc3cccc(-c4ccccc4)c3)ccc12`, the “Selectivity Index” value is 9.
In the case of `Cc1c(CCC(=O)O)c(=O)oc2c(C)c(OCc3ccc(-c4ccccc4C#N)cc3)ccc12`, the “Selectivity Index” value came out at 15.6.
Still for that read-out and setting: then `CCc1c(OCc2ccc(-c3ccccc3)cc2)ccc2c(C)c(CCC(=O)O)c(=O)oc12`, with 34.

Tested on in a further series: not listed separately
As to the kind of experiment: Selectivity index, ratio of CC50 for human HeLa cells to MIC for Staphylococcus aureus ATCC 25923. The class given is functional. In outline:
as §1
As to `Cc1c(CCC(=O)O)c(=O)oc2c(C)c(OCc3cccc(-c4ccccc4)c3)ccc12`, the “Selectivity Index” value stood at 0.3.
On the same count and under the same terms, to `Cc1c(CCC(=O)O)c(=O)oc2c(C)c(OCc3ccc(-c4ccccc4C#N)cc3)ccc12` belongs 7.8.
Still for that read-out and setting: then `CCc1c(OCc2ccc(-c3ccccc3)cc2)ccc2c(C)c(CCC(=O)O)c(=O)oc12`, with 8.4.

For a further series, the target named is T1, Replicative DNA helicase (Bacillus anthracis, UniProt A0A6L8Q2B7).
T1 sequence (A0A6L8Q2B7 whole entry): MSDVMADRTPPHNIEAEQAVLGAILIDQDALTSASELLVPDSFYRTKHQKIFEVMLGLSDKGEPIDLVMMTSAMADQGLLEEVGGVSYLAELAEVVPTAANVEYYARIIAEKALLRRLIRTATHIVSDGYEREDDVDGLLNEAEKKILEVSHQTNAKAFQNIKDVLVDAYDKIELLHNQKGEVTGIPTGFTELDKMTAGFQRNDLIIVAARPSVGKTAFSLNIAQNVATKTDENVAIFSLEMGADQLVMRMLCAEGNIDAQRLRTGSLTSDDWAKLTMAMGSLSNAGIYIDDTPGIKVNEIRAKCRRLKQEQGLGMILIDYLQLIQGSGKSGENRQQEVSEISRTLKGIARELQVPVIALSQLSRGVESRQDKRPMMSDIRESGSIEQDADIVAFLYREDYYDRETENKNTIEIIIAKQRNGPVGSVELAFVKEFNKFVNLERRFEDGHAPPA
Briefly: Inhibition of Bacillus anthracis Sterne 34F2 replicative DNA helicase-mediated ATP-dependent dissociation of Hel-5'FAM:Hel-3'BHQ by FRET assay. The arrangement: species or system Bacillus anthracis str. Sterne. In outline:
(§2)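 Unwinding was read by FRET as helicase-driven, ATP-dependent dissociation of annealed Hel-5′FAM and Hel-3′BHQ oligonucleotides, one fluorescent and the other quencher-labelled. The replicative helicases were prepared as described earlier.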
`Cc1c(CCC(=O)O)c(=O)oc2c(C)c(OCc3nccc4ccccc34)ccc12`: the pIC50 is < 4.00.
On the same count and under the same terms, to `C#CCOc1ccc2c(C)c(CCC(=O)O)c(=O)oc2c1C` belongs < 4.00; to `Cc1c(CCC(=O)O)c(=O)oc2c(C)c(OCc3ccccc3)ccc12`, 4.07.
On the same count and under the same terms, then `Cc1c(CCC(=O)O)c(=O)oc2c(C)c(OCc3ccc4ccc(Cl)cc4n3)ccc12`, with 4.25.
Still for that read-out and setting: then `C=CCOc1ccc2c(C)c(CCC(=O)O)c(=O)oc2c1C`, with < 4.00; and `CC(=O)NCCNC(=O)CCc1c(C)c2ccc(OCc3ccc(-c4ccccc4)cc3)c(C)c2oc1=O`, with < 4.00; and `Cc1c(CCC(=O)O)c(=O)oc2c(C)c(OCc3cccc(-c4ccccc4)c3)ccc12`, with 5.12.
Turning to `Cc1c(CCC(=O)O)c(=O)oc2cc(OCc3nccc4ccccc34)ccc12`, the pIC50 is < 4.00.
On the same count and under the same terms, to `Cc1c(CCC(=O)O)c(=O)oc2c(C)c(OCc3ccc(-c4ccccc4C#N)cc3)ccc12` belongs 5.42.
On the same count and under the same terms, then `Cc1c(CCC(=O)O)c(=O)oc2c(C)c(OCc3ccncc3)ccc12`, with < 4.00.
The same measure, in the same setting: then `Cc1c(CCC(=O)O)c(=O)oc2cc(OCc3ccc4ccc(Cl)cc4n3)ccc12`, with < 4.00; and `CCc1c(OCc2ccc(-c3ccccc3)cc2)ccc2c(C)c(CCC(=O)O)c(=O)oc12`, with 5.70; and `Cc1c(CCC(=O)O)c(=O)oc2c(C)c(OCc3ccc(-c4ccc(F)cc4F)cc3)ccc12`, with 5.05.

In a further series the test system is Staphylococcus aureus. Briefly: Antibacterial activity against Staphylococcus aureus ATCC 25923 by broth microdilution method. The class given is functional.
Turning to `Cc1c(CCC(=O)O)c(=O)oc2c(C)c(OCc3cccc(-c4ccccc4)c3)ccc12`, it took 20 µM (≈ 8.57 µg/mL) to inhibit growth (MIC).
Same read-out and setting: to `Cc1c(CCC(=O)O)c(=O)oc2c(C)c(OCc3ccc(-c4ccccc4C#N)cc3)ccc12` belongs 2.5 µM (≈ 1.13 µg/mL); to `CCc1c(OCc2ccc(-c3ccccc3)cc2)ccc2c(C)c(CCC(=O)O)c(=O)oc12`, 5 µM (≈ 2.21 µg/mL).
In the case of `Cc1c(CCC(=O)O)c(=O)oc2c(C)c(OCc3ccc(-c4ccc(F)cc4F)cc3)ccc12`, the MIC was > 100 µM.

The next series has as its system Bacillus anthracis. As to the kind of experiment: Antibacterial activity against Bacillus anthracis by broth microdilution method. The class given is functional.
In turn, `Cc1c(CCC(=O)O)c(=O)oc2c(C)c(OCc3cccc(-c4ccccc4)c3)ccc12` gave an MIC of 0.625 µM (≈ 0.268 µg/mL).
On the same count and under the same terms, then `Cc1c(CCC(=O)O)c(=O)oc2c(C)c(OCc3ccc(-c4ccccc4C#N)cc3)ccc12`, with 1.25 µM (≈ 0.567 µg/mL); and `CCc1c(OCc2ccc(-c3ccccc3)cc2)ccc2c(C)c(CCC(=O)O)c(=O)oc12`, with 1.25 µM (≈ 0.553 µg/mL).
Still for that read-out and setting: to `Cc1c(CCC(=O)O)c(=O)oc2c(C)c(OCc3ccc(-c4ccc(F)cc4F)cc3)ccc12` belongs > 100 µM.

Tested on in another series: not listed separately
As to the kind of experiment: Inhibition of Staphylococcus aureus ATCC 25923 replicative DnaB helicase-mediated ATP-dependent dissociation of Hel-5'FAM:Hel-3'BHQ by FRET assay. In short, it runs like this: as §2
Regarding `Cc1c(CCC(=O)O)c(=O)oc2c(C)c(OCc3nccc4ccccc34)ccc12`, the pIC50 is < 4.00.
For `C#CCOc1ccc2c(C)c(CCC(=O)O)c(=O)oc2c1C`, the pIC50 was < 4.00.
Consider `Cc1c(CCC(=O)O)c(=O)oc2c(C)c(OCc3ccccc3)ccc12`, for which the pIC50 is 4.22.
Regarding `Cc1c(CCC(=O)O)c(=O)oc2c(C)c(OCc3ccc4ccc(Cl)cc4n3)ccc12`, the pIC50 is 4.30.
On the same count and under the same terms, to `C=CCOc1ccc2c(C)c(CCC(=O)O)c(=O)oc2c1C` belongs < 4.00; to `CC(=O)NCCNC(=O)CCc1c(C)c2ccc(OCc3ccc(-c4ccccc4)cc3)c(C)c2oc1=O`, < 4.00; to `Cc1c(CCC(=O)O)c(=O)oc2c(C)c(OCc3cccc(-c4ccccc4)c3)ccc12`, 5.22.
Still for that read-out and setting: to `Cc1c(CCC(=O)O)c(=O)oc2cc(OCc3nccc4ccccc34)ccc12` belongs < 4.00; to `Cc1c(CCC(=O)O)c(=O)oc2c(C)c(OCc3ccc(-c4ccccc4C#N)cc3)ccc12`, 5.34; to `Cc1c(CCC(=O)O)c(=O)oc2c(C)c(OCc3ccncc3)ccc12`, < 4.00.
The molecule `Cc1c(CCC(=O)O)c(=O)oc2cc(OCc3ccc4ccc(Cl)cc4n3)ccc12` had a pIC50 of 4.15.
`Cc1c(CCC(=O)O)c(=O)oc2c(C)c(OCc3ccc(-c4ccc(F)cc4F)cc3)ccc12` had a pIC50 of 5.31.

Another series has as its system HeLa. As to the kind of experiment: Cytotoxicity against human HeLa cells by MTS assay. The class given is cell-based. Background: Formazan colour is commonly taken as a measure of viable cells.
In the case of `Cc1c(CCC(=O)O)c(=O)oc2c(C)c(OCc3cccc(-c4ccccc4)c3)ccc12`, half-maximal cytotoxicity (CC50) was put at 5.6 µM.
Still for that read-out and setting: to `Cc1c(CCC(=O)O)c(=O)oc2c(C)c(OCc3ccc(-c4ccccc4C#N)cc3)ccc12` belongs 19.5 µM.
`CCc1c(OCc2ccc(-c3ccccc3)cc2)ccc2c(C)c(CCC(=O)O)c(=O)oc12`: the midpoint of cytotoxicity, the CC50, lay at 42 µM.
